Source: ChEMBL document CHEMBL1157636, “Novel C-aryl glucoside SGLT2 inhibitors as potential antidiabetic agents: 1,3,4-Thiadiazolylmethylphenyl glucoside congeners” (Bioorg Med Chem, 2010)

Tests used:
[1] = target: T1, Sodium/glucose cotransporter 2 (Homo sapiens, UniProt P31639); experiment: Inhibition of human recombinant SGLT2 expressed in CHO cells by liquid scintillation counting; format: cell-based
T1 sequence (P31639 whole entry): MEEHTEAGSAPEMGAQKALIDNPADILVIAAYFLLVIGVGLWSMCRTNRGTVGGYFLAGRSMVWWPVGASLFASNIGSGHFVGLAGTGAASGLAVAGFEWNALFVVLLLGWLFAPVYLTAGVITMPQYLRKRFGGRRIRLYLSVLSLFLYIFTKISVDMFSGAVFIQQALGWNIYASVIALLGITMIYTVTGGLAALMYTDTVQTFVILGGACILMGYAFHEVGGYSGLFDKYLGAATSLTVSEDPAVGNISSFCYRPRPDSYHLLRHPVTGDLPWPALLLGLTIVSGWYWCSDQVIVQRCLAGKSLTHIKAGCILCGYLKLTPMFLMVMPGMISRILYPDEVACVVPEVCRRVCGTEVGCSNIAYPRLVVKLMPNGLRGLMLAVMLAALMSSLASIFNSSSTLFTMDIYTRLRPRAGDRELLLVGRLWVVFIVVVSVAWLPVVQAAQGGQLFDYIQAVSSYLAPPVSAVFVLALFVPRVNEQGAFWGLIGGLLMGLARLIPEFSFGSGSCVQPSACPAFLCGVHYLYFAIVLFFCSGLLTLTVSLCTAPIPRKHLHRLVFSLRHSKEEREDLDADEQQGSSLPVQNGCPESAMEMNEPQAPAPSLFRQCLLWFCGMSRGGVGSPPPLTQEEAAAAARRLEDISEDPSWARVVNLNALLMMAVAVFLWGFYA
Method in brief: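 hSGLT2 cloned from human kidney cDNA; stable clones selected by G418 resistance. Preincubated 10 min at 37 °C in sodium-free choline buffer pH 7.4. Then 2 h at 37 °C in Na⁺ uptake buffer with 1 mM unlabeled AMG plus ¹⁴C-AMG and inhibitor or DMSO. Washed, radioactivity counted; IC50 by nonlinear regression.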

[2] = tested on: Rattus norvegicus; experiment: Effect on urinary glucose excretion in normal fasted Sprague-Dawley rat at 10 mg/kg, po subsequently co-treated with glucose measured up to 24 hrs relative to untreated control; format: ADME, organism-based, Urine; set-up: dose 10 mg/kg, route oral; conditions: in vivo
Method in brief: (§1)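 Overnight-fasted male SD rats placed in metabolism cages for 24 h baseline urine, then randomized and given single oral drug or vehicle followed by oral 50% aqueous glucose (2 g/kg). Urine collected 24 h, re-fed 1 h after glucose challenge. Urine volume measured and glucose determined enzymatically. Values normalized per 200 g body weight; means ± S.E.M., ANOVA with Dunnett's test.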

[3] = Cmax in Sprague-Dawley rat at 5 mg/kg, po; format: ADME, organism-based; set-up: dose 5 mg/kg, route oral; conditions: in vivo
[4] = tested on: Mus musculus; experiment: Antidiabetic activity in db/db mouse assessed as reduction in blood glucose level at 10 mg/kg, po after 4 hrs relative to untreated control; format: functional; set-up: scale not given: the % may be the effect or the level left
Method in brief: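 Diabetic db/db mice (n = 4 per group), randomized by weight and given single oral dose of vehicle or drug. Reduction versus vehicle controls at 4 h; means ± S.E.M., one-way ANOVA with Dunnett's test.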

[5] = Elimination half life in Sprague-Dawley rat at 5 mg/kg, po; format: ADME, organism-based; set-up: dose 5 mg/kg, route oral; conditions: in vivo, read-out: beta t1/2 (converted)
[6] = Tmax in Sprague-Dawley rat at 5 mg/kg, po; format: ADME, organism-based; set-up: dose 5 mg/kg, route oral; conditions: in vivo
[7] = Oral bioavailability in Sprague-Dawley rat at 5 mg/kg; format: ADME, organism-based; conditions: in vivo
[8] = tested on: Rattus norvegicus; experiment: Effect on urinary glucose excretion in normal fasted Sprague-Dawley rat at 10 mg/kg, po subsequently co-treated with glucose measured up to 24 hrs relative to untreated control; conditions: in vivo
[9] = tested on: Rattus norvegicus; experiment: Effect on urine volume in normal fasted Sprague-Dawley rat at 10 mg/kg, po subsequently co-treated with glucose measured up to 24 hrs relative to untreated control; format: ADME, organism-based; set-up: dose 10 mg/kg, route oral; conditions: in vivo; method in brief: as §1

For `CC(C)(C)c1nnc(Cc2cccc(C3O[C@H](CO)[C@@H](O)[C@H](O)[C@H]3O)c2)s1` (some centres not stated), the IC50 [1] was > 10 µM.

With `COc1ccc(Cc2ccccc2O[C@@H]2O[C@H](CO)[C@@H](O)[C@H](O)[C@H]2O)cc1` [SERGLIFLOZIN A] the IC50 [1] was 0.00625 µM.

Compound `Cn1nc(-c2nnc(Cc3cc([C@@H]4O[C@H](CO)[C@@H](O)[C@H](O)[C@H]4O)ccc3Cl)s2)c2ccccc21` has an IC50 [1] of 3.28 µM.

Compound `OC[C@H]1O[C@@H](c2ccc(Cl)c(Cc3nnc(-c4csc(-c5ccncc5)n4)s3)c2)[C@H](O)[C@@H](O)[C@@H]1O` has an IC50 [1] of 0.0726 µM.

For `CCc1noc(C)c1-c1nnc(Cc2cc([C@@H]3O[C@H](CO)[C@@H](O)[C@H](O)[C@H]3O)ccc2Cl)s1`, the IC50 [1] was > 10 µM.

With `OC[C@H]1O[C@@H](c2ccc(Cl)c(Cc3nnc(-c4ccco4)s3)c2)[C@H](O)[C@@H](O)[C@@H]1O` the “fold change (FC)” value [2] was 100, the Cmax [3] was 50 ng/mL and the Activity [4] was 72.8%. For the same compound, the half-life [5] was 51.6 min, the Tmax [6] was 19.8 min and the bioavailability [7] was 7.7%. For the same compound, the “fold change (FC)” value [8] was 100 and the “fold change (FC)” value [9] was 1.4.

Work on `CCCc1nnc(Cc2cccc([C@@H]3O[C@H](CO)[C@@H](O)[C@H](O)[C@H]3O)c2)s1` yielded an IC50 [1] of 6.91 µM.

For `CC(C)(c1ccc(Cl)cc1)c1nnc(Cc2cc(C3O[C@H](CO)[C@@H](O)[C@H](O)[C@H]3O)ccc2Cl)s1` (some centres not stated), the IC50 [1] was > 10 µM.

`OC[C@H]1OC(c2ccc(Cl)c(Cc3nnc(Cc4ccc(Cl)cc4)s3)c2)[C@H](O)[C@@H](O)[C@@H]1O` (some centres not stated) showed an IC50 [1] of 2.39 µM.

In the case of `Cc1noc(C)c1-c1nnc(Cc2cc([C@@H]3O[C@H](CO)[C@@H](O)[C@H](O)[C@H]3O)ccc2Cl)s1`, the IC50 [1] is reported as > 10 µM.
